Experimental data as given in ChEMBL document CHEMBL1142148, “Antibiotic susceptibility profile of bifidobacteria as affected by oxgall, acid, and hydrogen peroxide stress” (2007).

Key:
Bifidobacterium longum [1] = assay: Antimicrobial activity against 90 mins hydrogen peroxide-stressed Bifidobacterium longum ATCC 15708 after 18 hrs; format: functional
Summary of the method: (§1)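 Stress applied for 90 min at 37°C under anaerobic conditions, using MRS (initial pH 6.5) containing H2O2 at each strain's own inhibitory concentration. The H2O2 level was set beforehand by microplate tolerance testing. Challenged cells were regrown in MRS for 24 h (footnote: 18 h) before MIC testing by broth microdilution. Median of four repetitions.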

[2] = Antimicrobial activity against 90 mins oxgall-stressed Bifidobacterium infantis ATCC 15697 after 18 hrs; format: functional, Bifidobacterium longum subsp. infantis; conditions: Bifidobacterium longum
Summary of the method: (§2)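 Cells pelleted from mid-log MRS culture and resuspended in MRS (initial pH 6.5) with 0.3% (wt/vol) oxgall for 90 min anaerobically at 37°C. They were then regrown in MRS pH 6.5 for 24 h (footnote: 18 h) anaerobically and tested for MIC by the same broth microdilution assay. Median of four repetitions.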

Bifidobacterium animalis [3] = assay: Antimicrobial activity against 60 min 1 M HCl-stressed Bifidobacterium animalis ATCC 27536 after 18 hrs; format: functional
Summary of the method: (§3)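 Mid-log MRS culture pelleted and resuspended in MRS broth brought to pH 2.0 with 1 M HCl, held anaerobically at 37°C for 60 min, then subcultured in MRS (pH 6.5) for 24 h anaerobically before MIC testing by broth microdilution (as for unstressed cells). Table footnote gives 18 h anaerobic regrowth after the stress. MIC is the median of four repetitions.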

Bifidobacterium longum [4] = assay: Antimicrobial activity against Bifidobacterium longum P/N 601377; format: functional
Summary of the method: (§4)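 Broth microdilution in MRS plus 0.05% L-cysteine-HCl. Mid-log culture adjusted to OD650 0.1, giving about 2.5 × 10^4 to 5.0 × 10^4 CFU/well, then added to twofold serial dilutions of agent. Plates incubated anaerobically at 37°C for 18 h and read at OD650. MIC is the lowest concentration matching the uninoculated blank OD, taken as the median of four repeats.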

Bifidobacterium breve [5] = assay: Antimicrobial activity against 90 mins hydrogen peroxide-stressed Bifidobacterium breve ATCC 15700 after 18 hrs; format: functional; summary of the method: as §1
Bifidobacterium animalis [6] = assay: Antimicrobial activity against 90 mins oxgall-stressed Bifidobacterium animalis ATCC 27536 after 18 hrs; format: functional; summary of the method: as §2
[7] = tested on: Bifidobacterium thermophilum; assay: Antimicrobial activity against 90 mins hydrogen peroxide-stressed Bifidobacterium thermophilum ATCC 25866 after 18 hrs; format: functional; summary of the method: as §1
Bifidobacterium bifidum [8] = assay: Antimicrobial activity against 90 mins oxgall-stressed Bifidobacterium bifidum R0071 after 18 hrs; format: functional; summary of the method: as §2
Bifidobacterium longum [9] = assay: Antimicrobial activity against 60 min 1 M HCl-stressed Bifidobacterium longum R0175 after 18 hrs; format: functional; summary of the method: as §3
Bifidobacterium bifidum [10] = assay: Antimicrobial activity against 90 mins oxgall-stressed Bifidobacterium bifidum ATCC 15696 after 18 hrs; format: functional; summary of the method: as §2
Bifidobacterium bifidum [11] = assay: Antimicrobial activity against 60 min 1 M HCl-stressed Bifidobacterium bifidum R0071 after 18 hrs; format: functional; summary of the method: as §3
[12] = tested on: Bifidobacterium pseudolongum; assay: Antimicrobial activity against 90 mins oxgall-stressed Bifidobacterium pseudolongum ATCC 25562 after 18 hrs; format: functional; summary of the method: as §2
Bifidobacterium breve [13] = assay: Antimicrobial activity against 60 min 1 M HCl-stressed Bifidobacterium breve R0070 after 18 hrs; format: functional; summary of the method: as §3
[14] = tested on: Bifidobacterium thermophilum; assay: Antimicrobial activity against 60 min 1 M HCl-stressed Bifidobacterium thermophilum ATCC 25866 after 18 hrs; format: functional; summary of the method: as §3
Bifidobacterium breve [15] = assay: Antimicrobial activity against 60 min 1 M HCl-stressed Bifidobacterium breve ATCC 15700 after 18 hrs; format: functional; summary of the method: as §3
[16] = Antimicrobial activity against Bifidobacterium infantis ATCC 15697; format: functional, Bifidobacterium longum subsp. infantis; conditions: Bifidobacterium longum; summary of the method: as §4
Bifidobacterium longum [17] = assay: Antimicrobial activity against Bifidobacterium longum ATCC 15707; format: functional; summary of the method: as §4
Bifidobacterium longum [18] = assay: Antimicrobial activity against 90 mins hydrogen peroxide-stressed Bifidobacterium longum P/N 601377 after 18 hrs; format: functional; summary of the method: as §1
Bifidobacterium bifidum [19] = assay: Antimicrobial activity against 90 mins oxgall-stressed Bifidobacterium bifidum BB12 after 18 hrs; format: functional; summary of the method: as §2
Bifidobacterium animalis [20] = assay: Antimicrobial activity against 90 mins hydrogen peroxide-stressed Bifidobacterium animalis ATCC 27536 after 18 hrs; format: functional; summary of the method: as §1
Bifidobacterium longum [21] = assay: Antimicrobial activity against 90 mins hydrogen peroxide-stressed Bifidobacterium longum ATCC 15707 after 18 hrs; format: functional; summary of the method: as §1
Bifidobacterium breve [22] = assay: Antimicrobial activity against 90 mins oxgall-stressed Bifidobacterium breve R0070 after 18 hrs; format: functional; summary of the method: as §2
[23] = tested on: Bifidobacterium pseudolongum; assay: Antimicrobial activity against 60 min 1 M HCl-stressed Bifidobacterium pseudolongum ATCC 25562 after 18 hrs; format: functional; summary of the method: as §3
[24] = Antimicrobial activity against 60 min 1 M HCl-stressed Bifidobacterium infantis ATCC 15697 after 18 hrs; format: functional, Bifidobacterium longum subsp. infantis; conditions: Bifidobacterium longum; summary of the method: as §3
Bifidobacterium bifidum [25] = assay: Antimicrobial activity against Bifidobacterium bifidum R0071; format: functional; summary of the method: as §4
Bifidobacterium longum [26] = assay: Antimicrobial activity against Bifidobacterium longum ATCC 15708; format: functional; summary of the method: as §4
[27] = tested on: Bifidobacterium thermophilum; assay: Antimicrobial activity against 90 mins oxgall-stressed Bifidobacterium thermophilum ATCC 25866 after 18 hrs; format: functional; summary of the method: as §2
Bifidobacterium bifidum [28] = assay: Antimicrobial activity against Bifidobacterium bifidum BB12; format: functional; summary of the method: as §4
Bifidobacterium breve [29] = assay: Antimicrobial activity against Bifidobacterium breve ATCC 15700; format: functional; summary of the method: as §4
Bifidobacterium longum [30] = assay: Antimicrobial activity against 90 mins oxgall-stressed Bifidobacterium longum ATCC 15707 after 18 hrs; format: functional; summary of the method: as §2
Bifidobacterium longum [31] = assay: Antimicrobial activity against 90 mins oxgall-stressed Bifidobacterium longum R0175 after 18 hrs; format: functional; summary of the method: as §2
Bifidobacterium breve [32] = assay: Antimicrobial activity against Bifidobacterium breve R0070; format: functional; summary of the method: as §4
[33] = tested on: Bifidobacterium thermophilum; assay: Antimicrobial activity against Bifidobacterium thermophilum ATCC 25866; format: functional; summary of the method: as §4
Bifidobacterium bifidum [34] = assay: Antimicrobial activity against 90 mins hydrogen peroxide-stressed Bifidobacterium bifidum BB12 after 18 hrs; format: functional; summary of the method: as §1
Bifidobacterium longum [35] = assay: Antimicrobial activity against 90 mins oxgall-stressed Bifidobacterium longum ATCC 15708 after 18 hrs; format: functional; summary of the method: as §2
Bifidobacterium breve [36] = assay: Antimicrobial activity against 90 mins hydrogen peroxide-stressed Bifidobacterium breve R0070 after 18 hrs; format: functional; summary of the method: as §1
Bifidobacterium longum [37] = assay: Antimicrobial activity against 60 min 1 M HCl-stressed Bifidobacterium longum ATCC 15707 after 18 hrs; format: functional; summary of the method: as §3
Bifidobacterium longum [38] = assay: Antimicrobial activity against 60 min 1 M HCl-stressed Bifidobacterium longum P/N 601377 after 18 hrs; format: functional; summary of the method: as §3
Bifidobacterium longum [39] = assay: Antimicrobial activity against 90 mins oxgall-stressed Bifidobacterium longum P/N 601377 after 18 hrs; format: functional; summary of the method: as §2
Bifidobacterium bifidum [40] = assay: Antimicrobial activity against 90 mins hydrogen peroxide-stressed Bifidobacterium bifidum R0071 after 18 hrs; format: functional; summary of the method: as §1
Bifidobacterium animalis [41] = assay: Antimicrobial activity against Bifidobacterium animalis ATCC 27536; format: functional; summary of the method: as §4
Bifidobacterium breve [42] = assay: Antimicrobial activity against 90 mins oxgall-stressed Bifidobacterium breve ATCC 15700 after 18 hrs; format: functional; summary of the method: as §2
Bifidobacterium longum [43] = assay: Antimicrobial activity against Bifidobacterium longum R0175; format: functional; summary of the method: as §4
[44] = tested on: Bifidobacterium pseudolongum; assay: Antimicrobial activity against Bifidobacterium pseudolongum ATCC 25562; format: functional; summary of the method: as §4
Bifidobacterium longum [45] = assay: Antimicrobial activity against 90 mins hydrogen peroxide-stressed Bifidobacterium longum R0175 after 18 hrs; format: functional; summary of the method: as §1
Bifidobacterium bifidum [46] = assay: Antimicrobial activity against 60 min 1 M HCl-stressed Bifidobacterium bifidum BB12 after 18 hrs; format: functional; summary of the method: as §3
Bifidobacterium bifidum [47] = assay: Antimicrobial activity against Bifidobacterium bifidum ATCC 15696; format: functional; summary of the method: as §4

## CN(C)[C@@H]1C(O)=C(C(N)=O)C(=O)[C@@]2(O)C(O)=C3C(=O)c4c(O)cccc4[C@@](C)(O)[C@H]3C[C@@H]12.Cl [TETRACYCLINE HYDROCHLORIDE]
Bifidobacterium longum [1]
  MIC: 31.2 µg/mL
[2]
  MIC: 250 µg/mL
Bifidobacterium animalis [3]
  MIC: 62.5 µg/mL
Bifidobacterium longum [4]
  MIC: 15.6 µg/mL
Bifidobacterium breve [5]
  MIC: 31.2 µg/mL
Bifidobacterium animalis [6]
  MIC: 125 µg/mL
[7]
  MIC: 15.6 µg/mL
Bifidobacterium bifidum [8]
  MIC: 62.5 µg/mL
Bifidobacterium longum [9]
  MIC: 0.98 µg/mL
Bifidobacterium bifidum [10]
  MIC: 125 µg/mL
Bifidobacterium bifidum [11]
  MIC: 31.2 µg/mL
[12]
  MIC: 125 µg/mL
Bifidobacterium breve [13]
  MIC: 31.2 µg/mL
[14]
  MIC: 125 µg/mL
Bifidobacterium breve [15]
  MIC: 250 µg/mL
[16]
  MIC: 125 µg/mL
Bifidobacterium longum [17]
  MIC: 62.5 µg/mL
Bifidobacterium longum [18]
  MIC: 125 µg/mL
Bifidobacterium bifidum [19]
  MIC: 3.9 µg/mL
Bifidobacterium animalis [20]
  MIC: 62.5 µg/mL
Bifidobacterium longum [21]
  MIC: 7.8 µg/mL
Bifidobacterium breve [22]
  MIC: 62.5 µg/mL
[23]
  MIC: 0.98 µg/mL
[24]
  MIC: 125 µg/mL
Bifidobacterium bifidum [25]
  MIC: 31.2 µg/mL
Bifidobacterium longum [26]
  MIC: 31.2 µg/mL
[27]
  MIC: 125 µg/mL
Bifidobacterium bifidum [28]
  MIC: 15.6 µg/mL
Bifidobacterium breve [29]
  MIC: 31.2 µg/mL
Bifidobacterium longum [30]
  MIC: 125 µg/mL
Bifidobacterium longum [31]
  MIC: 125 µg/mL
Bifidobacterium breve [32]
  MIC: 62.5 µg/mL
[33]
  MIC: 62.5 µg/mL
Bifidobacterium bifidum [34]
  MIC: 7.8 µg/mL
Bifidobacterium longum [35]
  MIC: 125 µg/mL
Bifidobacterium breve [36]
  MIC: 7.8 µg/mL
Bifidobacterium longum [37]
  MIC: 62.5 µg/mL
Bifidobacterium longum [38]
  MIC: 0.98 µg/mL
Bifidobacterium longum [39]
  MIC: 62.5 µg/mL
Bifidobacterium bifidum [40]
  MIC: 62.5 µg/mL
Bifidobacterium animalis [41]
  MIC: 3.9 µg/mL
Bifidobacterium breve [42]
  MIC: 31.2 µg/mL
Bifidobacterium longum [43]
  MIC: 62.5 µg/mL
[44]
  MIC: 15.6 µg/mL
Bifidobacterium longum [45]
  MIC: 15.6 µg/mL
Bifidobacterium bifidum [46]
  MIC: 0.98 µg/mL
Bifidobacterium bifidum [47]
  MIC: 31.2 µg/mL
